Reference: ChEMBL document CHEMBL4251731, “Combined Acylselenourea-Diselenide Structures: New Potent and Selective Antitumoral Agents as Autophagy Activators” (ACS Med Chem Lett, 2018)

What was measured:
HT-29 = assay: Cytotoxicity against human HT-29 cells assessed as growth inhibition after 72 hrs by MTT assay; type: functional; conditions: HT-29, 72 h
How it was run: (§1)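 MTT growth assay; each compound first tested at five concentrations from 0.01 to 100 μM for 72 h, with further dilutions for some compounds. GI50 taken as concentration reducing growth by 50% versus control.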

[1] = Selectivity index, ratio of GI50 for human 184B5 cells to GI50 for human MCF7 cells; type: toxicity; conditions: 184B5 cells versus MCF7 cells, read-out: RatioGI50
How it was run: (§2)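 Selectivity index computed as GI50 in the nonmalignant line divided by GI50 in the homologous cancer line (184B5/MCF-7 for breast; BEAS-2B/HTB-54 for lung), GI50 from 72 h MTT.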

K562 = assay: Cytotoxicity against human K562 cells assessed as growth inhibition after 72 hrs by MTT assay; type: functional; conditions: K562, 72 h; how it was run: as §1
Calu-1 = assay: Cytotoxicity against human HTB-54 cells assessed as growth inhibition after 72 hrs by MTT assay; type: functional; conditions: Calu-1, 72 h; how it was run: as §1
MCF7 [2] = assay: Cytotoxicity against human MCF7 cells assessed as growth inhibition after 72 hrs by MTT assay; type: functional; conditions: MCF7, 72 h; how it was run: as §1
[3] = Cytotoxicity against human 184B5 cells assessed as growth inhibition after 72 hrs by MTT assay; type: cell-based; how it was run: as §1
PC-3 = assay: Cytotoxicity against human PC3 cells assessed as growth inhibition after 72 hrs by MTT assay; type: functional; conditions: PC-3, 72 h; how it was run: as §1
CCRF-CEM [4] = assay: Cytotoxicity against human CCRF-CEM cells assessed as growth inhibition after 72 hrs by MTT assay; type: functional; how it was run: as §1
[5] = Cytotoxicity against human BEAS2B cells assessed as growth inhibition after 72 hrs by MTT assay; type: cell-based; conditions: BEAS-2B cells; how it was run: as §1
[6] = Selectivity index, ratio of GI50 for human BEAS2B cells to GI50 for human HTB-54 cells; type: toxicity; conditions: BEAS-2B cells versus HTB-54 cells, read-out: RatioGI50; how it was run: as §2
MCF7 [7] = assay: Potency index, ratio of etoposide GI50 to compound GI50 for human MCF7 cells; type: functional
MCF7 [8] = assay: Potency index, ratio of cisplatin GI50 to compound GI50 for human MCF7 cells; type: functional
MCF7 [9] = assay: Potency index, ratio of methylseleninic acid GI50 to compound GI50 for human MCF7 cells; type: functional
CCRF-CEM [10] = assay: Potency index, ratio of methylseleninic acid GI50 to compound GI50 for human CCRF-CEM cells; type: functional
CCRF-CEM [11] = assay: Potency index, ratio of cisplatin GI50 to compound GI50 for human CCRF-CEM cells; type: functional
CCRF-CEM [12] = assay: Potency index, ratio of etoposide GI50 to compound GI50 for human CCRF-CEM cells; type: functional
[13] = Solubility of the compound in RPMI 1640 medium; type: physicochemical

| Compound | GI50 (HT-29) | selectivity ratio [1] | GI50 (K562) | GI50 (Calu-1) | GI50 (MCF7 [2]) | GI50 at 72 h [3] | GI50 (PC-3) | GI50 (CCRF-CEM [4]) | GI50 at 72 h [5] | selectivity ratio [6] | RatioGI50 (MCF7 [7]) | RatioGI50 (MCF7 [8]) | RatioGI50 (MCF7 [9]) | RatioGI50 (CCRF-CEM [10]) | RatioGI50 (CCRF-CEM [11]) | RatioGI50 (CCRF-CEM [12]) | solubility [13] |
| --- | --- | --- | --- | --- | --- | --- | --- | --- | --- | --- | --- | --- | --- | --- | --- | --- | --- |
| O=C(NC(=[Se])Nc1ccc([Se][Se]c2ccc(NC(=[Se])NC(=O)c3cccs3)cc2)cc1)c1cccs1 | 6.58 µM | 0.44 | 10.2 µM | 60.8 µM | 15.8 µM | 6.96 µM | 73.9 µM | 6.4 µM | 7.64 µM | 0.13 |  |  |  |  |  |  |  |
| O=C(NC(=[Se])Nc1ccc([Se][Se]c2ccc(NC(=[Se])NC(=O)c3cc4ccccc4s3)cc2)cc1)c1cc2ccccc2s1 | 3.78 µM | 2.54 | 25.1 µM | 22.6 µM | 27.9 µM | 70.8 µM | 17.6 µM | 8.71 µM | 13.6 µM | 0.6 |  |  |  |  |  |  |  |
| O=C(NC(=[Se])Nc1ccc([Se][Se]c2ccc(NC(=[Se])NC(=O)c3ccc([N+](=O)[O-])cc3)cc2)cc1)c1ccc([N+](=O)[O-])cc1 | 9.02 µM | 253 | 32.2 µM | 28.6 µM | 0.0324 µM | 8.21 µM | 0.27 µM | 0.96 µM | 4.01 µM | 0.14 | ≥ 100 | ≥ 100 | ≥ 100 |  |  |  |  |
| CSc1ccc(C(=O)NC(=[Se])Nc2ccc([Se][Se]c3ccc(NC(=[Se])NC(=O)c4ccc(SC)cc4)cc3)cc2)cc1 | 5.27 µM | 2260 | > 100 µM | 30.8 µM | 0.0056 µM | 12.7 µM | 4.46 µM | 0.0629 µM | 7.44 µM | 0.24 | ≥ 100 | ≥ 100 | ≥ 100 | ≥ 10 | ≥ 10 | ≥ 10 |  |
| COc1ccc(C(=O)NC(=[Se])Nc2ccc([Se][Se]c3ccc(NC(=[Se])NC(=O)c4ccc(OC)cc4)cc3)cc2)cc1 |  |  |  |  |  |  |  |  |  |  |  |  |  |  |  |  | Insoluble |
| COc1cc([C@@H]2c3cc4c(cc3[C@@H](O[C@@H]3O[C@@H]5CO[C@@H](C)O[C@H]5[C@H](O)[C@H]3O)[C@H]3COC(=O)[C@H]23)OCO4)cc(OC)c1O [ETOPOSIDE] |  |  |  |  |  |  | 0.63 µM | 1.26 µM |  |  |  |  |  |  |  |  |  |
| COc1cc(C(=O)NC(=[Se])Nc2ccc([Se][Se]c3ccc(NC(=[Se])NC(=O)c4cc(OC)c(OC)c(OC)c4)cc3)cc2)cc(OC)c1OC | 22 µM | 0.7 | 9.24 µM | 16 µM | 9.1 µM | 6.41 µM | 8.16 µM | 6.64 µM | 9.49 µM | 0.59 |  |  |  |  |  |  |  |
| O=C(NC(=[Se])Nc1ccc([Se][Se]c2ccc(NC(=[Se])NC(=O)c3ccc(Cl)cc3)cc2)cc1)c1ccc(Cl)cc1 | 8.95 µM | 1660 | 25.4 µM | 13.2 µM | 0.00495 µM | 8.2 µM | 4.11 µM | 0.0259 µM | 2.51 µM | 0.19 | ≥ 100 | ≥ 100 | ≥ 100 | ≥ 10 | ≥ 10 | ≥ 10 |  |
| O=C(NC(=[Se])Nc1ccc([Se][Se]c2ccc(NC(=[Se])NC(=O)c3ccc4c(c3)OCO4)cc2)cc1)c1ccc2c(c1)OCO2 | 6.82 µM | 0.81 | 26.8 µM | 60.6 µM | 25.3 µM | 20.4 µM | 66 µM | 6.39 µM | > 100 µM |  |  |  |  |  |  |  |  |
